The values that follow come from ChEMBL document CHEMBL3853286, “Screening and Biological Effects of Marine Pyrroloiminoquinone Alkaloids: Potential Inhibitors of the HIF-1α/p300 Interaction” (J Nat Prod, 2016).

The nature of experiment [1]: Cytotoxicity against human HCT116 cells measured after 18 hrs under hypoxic condition by CCK8 assay. It is filed as functional, cell-based. The following applies: HCT-116, 18 h. Summed up:
(§1)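 HCT 116 cells in McCoy's 5A with 10% FBS, seeded 10 000 cells/well. After 24 h, treated with compound (0.05−50 μM), tirapazamine positive control or DMSO (0.5%, v/v). Incubated 18 h or 48 h at 0.5% O2, then CCK-8 for 2 h at 37 °C with absorbance at 450 nm. Percent viability relative to DMSO controls. Quadruplicate wells, triplicate experiments.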
On the technique in general: Tetrazolium dyes change colour on reduction, which living cells bring about.

A short description of experiment [2]: Cytotoxicity against human LNCAP cells measured after 18 hrs under hypoxic condition by CCK8 assay. It is filed as functional, cell-based. The procedure, abridged: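 LNCaP cells in phenol-free RPMI-1640 with 10% FBS, seeded 15 000 cells/well. After 24 h, exposed to compound (0.1−10 μM), tirapazamine or DMSO (0.5%, v/v) for 18 h at 1% O2. CCK-8 absorbance read at 450 nm after 2 h at 37 °C and normalized to DMSO controls to give percent viability. Quadruplicate wells, triplicate experiments.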

For experiment [3], the target named is T1, Hypoxia-inducible factor 1-alpha (Homo sapiens, UniProt Q16665). Briefly: Inhibition of hypoxia-induced HIF1alpha transcriptional activity in human HCT116 cells at 0.1 to 10 uM measured after 18 hrs by hypoxia response element-driven dual luciferase reporter gene assay relative to hypoxia control. The experiment is classed as cell-based. The following applies: HCT-116. Summed up:
(§2)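 HCT 116 cells seeded 50 000/well and cotransfected (Lipofectamine 2000) with 100 ng pGL4.42 HRE-firefly luciferase and 10 ng pRL-TK Renilla. After 24 h, treated in 0.1% FBS medium with compound (0.01−10 μM), chetomin (0.5 μM) or tirapazamine (25 μM). Incubated 18 h at 0.5% O2 or normoxia. HRE:TK ratio normalized to hypoxic DMSO control. Wilcoxon test with Hochberg correction.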
Target sequence in this assay (Q16665 whole entry, looked up): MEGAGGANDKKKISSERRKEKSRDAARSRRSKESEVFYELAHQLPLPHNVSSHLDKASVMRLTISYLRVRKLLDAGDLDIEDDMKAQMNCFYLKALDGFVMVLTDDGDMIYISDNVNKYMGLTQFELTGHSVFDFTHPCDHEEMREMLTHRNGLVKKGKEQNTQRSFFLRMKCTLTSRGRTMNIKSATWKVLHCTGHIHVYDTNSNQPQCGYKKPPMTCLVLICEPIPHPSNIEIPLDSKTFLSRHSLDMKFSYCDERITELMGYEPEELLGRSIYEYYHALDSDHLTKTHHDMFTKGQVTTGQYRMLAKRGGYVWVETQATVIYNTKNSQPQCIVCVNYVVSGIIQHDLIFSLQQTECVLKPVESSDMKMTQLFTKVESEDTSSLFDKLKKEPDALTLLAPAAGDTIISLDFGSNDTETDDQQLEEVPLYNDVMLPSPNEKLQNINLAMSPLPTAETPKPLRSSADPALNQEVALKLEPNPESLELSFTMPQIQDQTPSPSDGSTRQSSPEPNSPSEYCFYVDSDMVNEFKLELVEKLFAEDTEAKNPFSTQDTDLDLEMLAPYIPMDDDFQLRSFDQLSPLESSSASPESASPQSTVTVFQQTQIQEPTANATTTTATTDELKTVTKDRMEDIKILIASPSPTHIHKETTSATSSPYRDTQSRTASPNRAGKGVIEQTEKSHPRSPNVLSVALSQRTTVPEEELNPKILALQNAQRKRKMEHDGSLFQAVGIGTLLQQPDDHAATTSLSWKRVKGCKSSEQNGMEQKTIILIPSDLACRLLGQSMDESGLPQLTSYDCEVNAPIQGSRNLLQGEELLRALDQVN

Experiment [4] has as its target T1, Hypoxia-inducible factor 1-alpha. Briefly: Inhibition of hypoxia-induced HIF1alpha transcriptional activity in human HCT116 cells assessed as compound concentration causing inhibition of transcriptional activity measured after 18 hrs by hypoxia response element-driven dual luciferase reporter gene assay relative to hypoxia control. The experiment is classed as cell-based. The following applies: HCT-116. Summed up:
as §2
(In general: Reporter assays use an easily measured gene product as a stand-in for the process of interest.)
Target sequence in this assay (Q16665 whole entry, looked up): as above

Experiment [5] shares this target. Briefly: Inhibition of hypoxia-induced HIF1alpha transcriptional activity in human LNCAP cells assessed as compound concentration causing inhibition of transcriptional activity measured after 18 hrs by hypoxia response element-driven dual luciferase reporter gene assay relative to hypoxia control. It is filed as cell-based. The procedure, abridged: (§3)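 LNCaP cells seeded 15 000/well and cotransfected (Lipofectamine 3000) with 10 ng pGL4.42 HRE-luciferase and 1 ng pRL-TK. After 24 h, treated in phenol-free RPMI-1640 with 0.1% charcoal-stripped FBS containing compound (0.1, 1, 10 μM). Incubated 18 h at 1% O2. Dual-luciferase HRE:TK ratio normalized to hypoxic DMSO control. Quadruplicate wells, triplicate experiments, Wilcoxon test with Hochberg correction.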
Target sequence in this assay (Q16665 whole entry, looked up): as above

Experiment [6] shares this target. The experiment can be described thus: Displacement of GST-tagged p300-CH1 domain (323 to 423 residues) from synthetic biotinylated HIF-1alpha C-TAD domain (786 to 826 residues) (unknown origin) measured after overnight incubation by fluorescence analysis. Summed up:
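Cell-free protein–protein displacement assay. The p300 CH1 domain is displaced from the HIF-1α C-TAD, which is immobilized on streptavidin-coated plates. IC50 values derived.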
Target sequence in this assay (Q16665 whole entry): as the sequence (Q16665 whole entry, looked up) above

Experiment [7] shares this target. The experiment can be described thus: Inhibition of hypoxia-induced HIF1alpha transcriptional activity in human LNCAP cells at 0.1 to 10 uM measured after 18 hrs by hypoxia response element-driven dual luciferase reporter gene assay relative to hypoxia control. It is filed as cell-based. Summed up: as §3
Target sequence in this assay (Q16665 whole entry, looked up): as above
The nature of experiment [8]: Cytotoxicity against human COLO205 cells measured after 48 hrs under hypoxic condition by CCK8 assay. It is filed as functional, cell-based. The following applies: COLO 205, 48 h. The procedure, abridged: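 COLO 205 cells in RPMI-1640 with 10% FBS, seeded 15 000 cells/well. After 24 h, treated with fresh medium holding compound (0.001−10 μM), tirapazamine positive control or DMSO (0.5%, v/v). Incubated 48 h at 0.5% O2, then CCK-8 added for 2 h at 37 °C and absorbance read at 450 nm. Viability normalized to DMSO controls. Quadruplicate wells, triplicate experiments.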

The target of experiment [9] is T1, Hypoxia-inducible factor 1-alpha. The experiment can be described thus: Inhibition of HIF1alpha in human LNCAP cells assessed as hypoxia-induced VEGF secretion at 0.5 uM measured after 18 hrs under hypoxic conditions by ELISA. In general terms: An ELISA detects its analyte on a solid surface through an enzyme-linked reagent.
Target sequence in this assay (Q16665 whole entry, looked up): as above
Experiment [10] in a line: Cytotoxicity against human HCT116 cells measured after 48 hrs under hypoxic condition by CCK8 assay. It is filed as functional, cell-based. The following applies: HCT-116, 48 h. The procedure, abridged: as §1
In experiment [11] the target is T1, Hypoxia-inducible factor 1-alpha. The experiment can be described thus: Inhibition of hypoxia-induced HIF1alpha transcriptional activity in human LNCAP cells at 0.25 to 0.5 uM measured after 18 hrs by hypoxia response element-driven dual luciferase reporter gene assay relative to hypoxia control. It is filed as cell-based.
Target sequence in this assay (Q16665 whole entry, looked up): as above
Experiment [12] shares this target. Briefly: Inhibition of hypoxia-induced HIF1alpha transcriptional activity in human HCT116 cells at 0.25 to 0.5 uM measured after 18 hrs by hypoxia response element-driven dual luciferase reporter gene assay relative to hypoxia control. The following applies: HCT-116. The experiment is classed as cell-based. The procedure, abridged: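 HCT 116 cells seeded 50 000/well and cotransfected with 100 ng pGL4.42 (4×HRE-firefly luciferase) and 10 ng pRL-TK Renilla using Lipofectamine 2000. After 24 h, cells treated in medium with 0.1% FBS, compound 0.01–10 μM. Incubated 18 h at 0.5% O2 or normoxia. HRE:TK signal divided by the mean of the DMSO hypoxic controls gives fold-induction. Quadruplicate wells, triplicate experiments.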

Experiment [13] has the same target. Briefly: Inhibition of HIF-1alpha in human LNCAP cells assessed as decrease in VEGF secretion at 0.5 uM measured after 18 hrs under hypoxic conditions by ELISA. It is filed as cell-based. The procedure, abridged: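 LNCaP cells seeded 15 000/well in 96-well plates and incubated overnight at 37 °C. Medium then replaced with medium containing 0.1% charcoal-stripped FBS plus compound at 0.25, 0.5 or 1 μM, or DMSO control. Incubated 18 h at 1% O2. Supernatant diluted 2-fold and VEGF quantified by Quantikine ELISA. Values normalised per cell using CCK-8 viability. Triplicate experiments; exact Wilcoxon test with Hochberg correction.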

Experiment [14] shares this target. The experiment can be described thus: Inhibition of HIF-1alpha in human PC3 cells assessed as decrease in VEGF mRNA expression level. The experiment is classed as cell-based. The following applies: PC-3.
The target is the same in experiment [15]. The experiment can be described thus: Inhibition of HIF-1alpha in human PC3 cells assessed as decrease in LDHA mRNA expression level. It is filed as cell-based. The following applies: PC-3.
Experiment [16] has the same target. The experiment can be described thus: Inhibition of HIF-1alpha in human PC3 cells assessed as decrease in ENO1 mRNA expression level. It is filed as cell-based. The following applies: PC-3.
Experiment [17] shares this target. Briefly: Inhibition of HIF1alpha in human LNCAP cells assessed as hypoxia-induced VEGF secretion at 0.25 to 1 uM measured after […] under hypoxic conditions by ELISA. The experiment is classed as cell-based.

SMILES strings stand for the structures. Activity calls are given as the source filed them. The rule behind the calls is not given here.

Usually IC50 stands for the concentration needed to halve the response being measured. Turning to `Cn1c(C[C@H](N)C(=O)O)cnc1S[C@H]1[C@H]2C(=O)C=C3S[C@H]4C[C@]31C1=C(N4)C(=O)c3[nH]cc4c3C1=[N+]2CC4`, the IC50 was above 10 µM in experiment [1]; above 10 µM in experiment [2]; 2.2 µM in experiment [6]; above 10 µM in experiment [8]; above 50 µM in experiment [10]. Also, the “inhibition (qualitative active call)” value in experiment [3] is “Active”. The Concentration causing inhibition stood at 0.5 µM in [4] and 0.1 µM in experiment [5]. Moreover, the “inhibition outcome (active/inactive)” value in [7] was “Active”. Also, the inhibition entry in experiment [9] is “Active”.

Consider `O=C1C(NC2Cc3cc(Br)c(O)cc3S2)=CC2=NCCc3c[nH]c1c32` (centres undefined) [MAKALUVAMINE F], for which the IC50 is 7.2 µM in [1], above 10 µM in experiment [2], 8.3 µM in [6] and above 10 µM in [8]. Also, the “inhibition (qualitative active call)” value in experiment [3] is “Active”. In addition, the Concentration causing inhibition in experiment [4] came to 0.25 µM; in experiment [5], 0.1 µM. Moreover, the “inhibition outcome (active/inactive)” value in experiment [7] is “Active”.

As to `CN1C(=O)[C@@]2(CO)SS[C@@]1(Cc1cn([C@]34C[C@@]56SS[C@](CO)(C(=O)N5[C@H]3Nc3ccccc34)N(C)C6=O)c3ccccc13)C(=O)N2C`, the inhibition entry in experiment [11], in experiment [12] and in experiment [13] was “Active” each time. Also, the IC50 in [6] worked out at 1.9 µM.

As for `Nc1n[n+]([O-])c2ccccc2[n+]1[O-]` [TIRAPAZAMINE], the IC50 in [1] came to 72.7 µM; in experiment [8], 47.7 µM; in experiment [10], 11.9 µM.

Regarding `CN1C(=O)[C@]23CC4=CC=C[C@H](O)[C@H]4N2C(=O)[C@@]1(CO)SS3`, the inhibition entry in experiment [14], in experiment [15] and in experiment [16] was “Active” throughout.

Regarding `O=C1C2=C3C4=[N+](CCc5c[nH]c1c54)[C@@H]1C(=O)C=C4S[C@@H](C[C@@]43[C@H]1O)N2`, the IC50 in experiment [1] is 6.2 µM; in [2] it was 8.3 µM; in experiment [6], 0.73 µM; in [8], 7.6 µM; in [10], above 50 µM. The “inhibition (qualitative active call)” value in [3] is “Active”. For the same compound, the Concentration causing inhibition in [4] was 0.1 µM; in [5], 1 µM. Further, the “inhibition outcome (active/inactive)” value in [7] is “Active”. Also, the inhibition entry in experiment [17] was “Active”.

Take `O=C1C2=C(C3=NCCc4c[nH]c1c43)[C@]1(C=C(Br)[C@H](O)C(Br)=C1)CCN2`: the IC50 was 8.6 µM in experiment [1], above 10 µM in [2], 35.2 µM in experiment [6] and 5.1 µM in experiment [8]. For the same compound, in [3], the “inhibition (qualitative active call)” value was “Active”. In addition, the values for the Concentration causing inhibition in [4] and in experiment [5] were 10 µM and 1 µM, respectively. Besides, in experiment [7], the “inhibition outcome (active/inactive)” value was “Active”.

On to `O=C1C=C(SSC2=CC(=O)C(Br)=C[C@]23CCNC2=C3C3=NCCc4c[nH]c(c43)C2=O)[C@]2(C=C1Br)CCNC1=C2C2=NCCc3c[nH]c(c32)C1=O`, for which the IC50 in [1] is above 10 µM; in experiment [2], above 10 µM; in experiment [6] it was above 100 µM; in experiment [8] it was above 10 µM. Moreover, the “inhibition (qualitative active call)” value in experiment [3] is “Active”. Further, the Concentration causing inhibition in experiment [4] is 0.1 µM.

As for `O=C1C=C(S[C@H]2[C@H]3C(=O)C=C4S[C@H]5C[C@]42C2=C(N5)C(=O)c4[nH]cc5c4C2=[N+]3CC5)[C@]2(C=C1Br)CCNC1=C2C2=NCCc3c[nH]c(c32)C1=O`, the IC50 in experiment [1] is above 10 µM; in [2], above 10 µM; in experiment [6] it was 2.4 µM; in experiment [8], above 10 µM; in experiment [10], 26.8 µM. For the same compound, the “inhibition (qualitative active call)” value in experiment [3] is “Active”. Besides, the Concentration causing inhibition in [4] worked out at 0.1 µM; in experiment [5] it was 1 µM. Besides, the “inhibition outcome (active/inactive)” value in experiment [7] was “Active”.

Turning to `O=C1C=C2S[C@H]3C[C@]2(C=C1Br)C1=C(N3)C(=O)c2[nH]cc3c2C1=NCC3` [(+)-DISCORHABDIN B], the IC50 in [1] is 3.1 µM; in experiment [2] it was 7 µM; in experiment [6] it was 3.7 µM; in experiment [8] it was 1.8 µM. In [3], the “inhibition (qualitative active call)” value was “Active”. For the same compound, the values for the Concentration causing inhibition in experiment [4] and in experiment [5] were 0.1 µM and 1 µM, respectively. Moreover, the “inhibition outcome (active/inactive)” value in experiment [7] is “Active”.
